The source made the active and inactive calls. The calls are words filed in the database; no cut-off is given here.
Key:
[1] = target: T1, Protein deacetylase HDAC6 (Homo sapiens) (UniProt Q9UBN7); assay: Inhibition of HDAC6 in human MV4-11 cells assessed as increase in acetylation of alpha tubulin at 0.25 uM by Western blot analysis; assay type: cell-based
T1 sequence (whole entry): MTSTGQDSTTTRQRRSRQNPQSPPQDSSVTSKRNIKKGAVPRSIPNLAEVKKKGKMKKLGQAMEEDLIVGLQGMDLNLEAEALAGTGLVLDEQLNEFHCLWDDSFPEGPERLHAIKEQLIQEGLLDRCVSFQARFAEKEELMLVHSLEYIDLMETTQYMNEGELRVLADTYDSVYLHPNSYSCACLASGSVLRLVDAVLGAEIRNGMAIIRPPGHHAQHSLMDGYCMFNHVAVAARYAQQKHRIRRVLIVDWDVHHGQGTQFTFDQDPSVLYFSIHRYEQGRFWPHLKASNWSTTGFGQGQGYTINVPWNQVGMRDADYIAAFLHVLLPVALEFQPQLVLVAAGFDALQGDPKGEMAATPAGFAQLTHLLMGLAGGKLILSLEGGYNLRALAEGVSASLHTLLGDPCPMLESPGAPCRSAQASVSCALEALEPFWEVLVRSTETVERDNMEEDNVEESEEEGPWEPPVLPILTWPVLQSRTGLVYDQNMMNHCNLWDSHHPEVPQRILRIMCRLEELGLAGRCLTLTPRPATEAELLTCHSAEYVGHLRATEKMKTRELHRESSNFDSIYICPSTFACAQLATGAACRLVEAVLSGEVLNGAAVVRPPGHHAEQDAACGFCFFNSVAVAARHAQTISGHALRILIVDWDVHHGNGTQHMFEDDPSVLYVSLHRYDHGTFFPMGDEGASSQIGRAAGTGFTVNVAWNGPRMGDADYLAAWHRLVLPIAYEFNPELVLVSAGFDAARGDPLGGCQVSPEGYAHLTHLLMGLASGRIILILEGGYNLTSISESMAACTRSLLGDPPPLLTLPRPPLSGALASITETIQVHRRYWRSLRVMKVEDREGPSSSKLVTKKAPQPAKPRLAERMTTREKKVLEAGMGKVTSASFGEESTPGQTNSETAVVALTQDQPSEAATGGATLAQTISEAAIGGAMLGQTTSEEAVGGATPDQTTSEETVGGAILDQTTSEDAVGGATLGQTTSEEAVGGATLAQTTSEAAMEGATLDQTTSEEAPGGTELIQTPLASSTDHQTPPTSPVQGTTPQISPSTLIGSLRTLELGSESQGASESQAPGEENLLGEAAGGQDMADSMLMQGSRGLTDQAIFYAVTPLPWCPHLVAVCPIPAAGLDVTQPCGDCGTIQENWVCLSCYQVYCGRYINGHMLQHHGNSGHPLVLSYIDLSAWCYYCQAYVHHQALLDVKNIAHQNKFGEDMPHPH
In short: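 MV4-11 cells incubated with compound for 6 h (0.25–1 μM range), then lysed in RIPA buffer. Lysates were BCA-quantified and run on 4–20% SDS-PAGE, then transferred to nitrocellulose and blocked in 5% milk/PBST. Primary anti-acetyl-α-tubulin mouse monoclonal and HSC70 (1:1000) were applied overnight at 4 °C, followed by HRP anti-mouse (1:5000) and ECL detection.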

[2] = target: T1, Protein deacetylase HDAC6 (Homo sapiens); assay: Inhibition of HDAC6 in human HeLa cells assessed as acetylation of alpha tubulin accumulation at 0.1 uM by DAPI staining based immunofluorescent assay; assay type: cell-based
In short: (§1)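 HeLa cells plated to sub-confluency and treated after 24 h with compound at 0.1 or 2 μM for 6 h; DMSO served as vehicle control. Cells were fixed (4% formaldehyde), permeabilized (1% Triton X-100) and blocked in 5% BSA for 1 h at room temperature. Staining used anti-acetyl-α-tubulin (1:100) plus anti-acetyl-H3 Lys18 (1:50) with DAPI counterstain, then imaging and quantification. Values are the mean of duplicates.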

[3] = target: T1, Protein deacetylase HDAC6 (Homo sapiens); assay: Inhibition of HDAC6 in human HeLa cells assessed as acetylation of alpha tubulin accumulation at 2 uM by DAPI staining based immunofluorescent assay; assay type: cell-based; in short: as §1
RPMI-8226 = assay: Anti-proliferative activity against human RPMI-8226 cells assessed as cell viability measured after 72 hrs by Cell-Titer assay; assay type: functional, cell-based; settings: RPMI-8226, 72 h
In short: (§2)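 Cells in RPMI-1640 with 10% FBS (AML3 in IMDM with 10% FBS). Cells were plated in 96-well plates, and after 24 h compounds or vehicle (0.5% DMSO) were added. CellTiter-Blue was added after 72 h and fluorescence was read at 560/590 nm. IC50 was obtained by non-linear regression.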

MM1.S = assay: Anti-proliferative activity against human MM1.S cells assessed as cell viability measured after 72 hrs by Cell-Titer assay; assay type: functional, cell-based; in short: as §2
U-87 MG = assay: Anti-proliferative activity against human U87G cells assessed as cell viability measured after 72 hrs by Cell-Titer assay; assay type: functional, cell-based, U-87MG ATCC
In short: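 U87G cells grown in EMEM with 10% FBS were plated in 96-well plates and dosed after 24 h, with 0.5% DMSO as vehicle. CellTiter-Blue read-out at 560/590 nm fluorescence after 72 h. IC50 by non-linear regression.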

MOLM-13 = assay: Anti-proliferative activity against human MOLM-13 cells assessed as cell viability measured after 72 hrs by Cell-Titer assay; assay type: functional, cell-based; settings: MOLM-13, 72 h; in short: as §2
MV4-11 = assay: Anti-proliferative activity against human MV4-11 cells assessed as cell viability measured after 72 hrs by Cell-Titer assay; assay type: functional, cell-based; settings: MV4-11, 72 h
In short: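 MV4-11 cells grown in IMDM with 10% FBS were plated in 96-well plates. After 24 h, compounds or vehicle (0.5% DMSO) were added. After 72 h, CellTiter-Blue was added and fluorescence was read at 560/590 nm. IC50 came from non-linear regression.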

Jurkat = assay: Anti-proliferative activity against human Jurkat cells assessed as cell viability measured after 72 hrs by Cell-Titer assay; assay type: functional, cell-based; in short: as §2
OCI-AML-3 = assay: Anti-proliferative activity against human AML-3 cells assessed as cell viability measured after 72 hrs by Cell-Titer assay; assay type: functional, cell-based; settings: OCI-AML-3, 72 h; in short: as §2
[4] = Anti-proliferative activity against human AR230 cells assessed as cell viability measured after 72 hrs by Cell-Titer assay; assay type: functional, cell-based
In short: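 AR230 cells were maintained in RPMI-1640 with 10% FBS, 2 mM L-glutamine and 1 μM imatinib. Cells were plated in 96-well plates and dosed after 24 h, with 0.5% DMSO as vehicle. CellTiter-Blue fluorescence was read at 560/590 nm after 72 h. IC50 by non-linear regression.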

BV-173 = assay: Anti-proliferative activity against human BV-173 cells assessed as cell viability measured after 72 hrs by Cell-Titer assay; assay type: functional, cell-based; settings: BV-173, 72 h; in short: as §2
HeLa = assay: Anti-proliferative activity against human HeLa cells assessed as cell viability measured after 72 hrs by Cell-Titer assay; assay type: functional, cell-based
In short: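 HeLa cells grown in DMEM with 10% FBS were plated in 96-well plates. After 24 h they were treated with compound or 0.5% DMSO vehicle. CellTiter-Blue was added at 72 h and read at 560/590 nm fluorescence. IC50 from non-linear regression.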

[5] = Anti-proliferative activity against human MRC9 cells assessed as cell viability measured after 72 hrs by Cell-Titer assay; assay type: functional, cell-based; settings: MRC9, 72 h; in short: as §2

| Activity [1] | Activity [2] | Activity [3] | IC50 (RPMI-8226) [nM] | IC50 (MM1.S) [nM] | IC50 (U-87 MG) [nM] | IC50 (MOLM-13) [nM] | IC50 (MV4-11) [nM] | IC50 (Jurkat) [nM] | IC50 (OCI-AML-3) [nM] | IC50 (HeLa) [nM] | Structure (SMILES) | IC50 [4] [nM] | IC50 (BV-173) [nM] | IC50 [5] [nM] |
| --- | --- | --- | --- | --- | --- | --- | --- | --- | --- | --- | --- | --- | --- | --- |
| Active | inactive | Active | 700 | 700 | 2000 | 2000 | 600 | 1900 | 3300 | 3500 | O=C(NO)c1ccc(CN(Cc2cccnc2)S(=O)(=O)c2cc(F)c(F)c(F)c2F)cc1 | 1500 | 1700 | > 50000 |
| Active | inactive | inactive | 6500 | 1600 | 9100 | 13500 | 1200 | 1200 | 7700 | 7000 | O=C(CCCCCCNC(=O)c1cnc(N(c2ccccc2)c2ccccc2Cl)nc1)NO [CITARINOSTAT] | 4300 | 900 | 30400 |
